In the library only some 6.4% were active in any assay of this set; here they are far more common.
Ecoli WT expand: growth inhibitors of E. coli BW25113 wild type | AID 710 | actives 0.15% (n = 98,000) | growth inhibition, % at 100 µM | OD600 absorbance;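 active means growth inhibition above about 50% at one test dose, limit read from the data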;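 further: growth measured after 20 h incubation at 37 °C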
H69AR growth 86K: growth inhibitors of human H69AR lung tumor cells; H69AR lung tumor viability, ATP luminescence, 72 h; hits give low values; viability, % at 10 µM; actives 6% (n = 85,000);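 active means viability at or below 40%; inactive means viability above 40%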;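 further: multidrug resistant small cell line overexpressing MRP-1 efflux transporter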
HUVEC inhibit: human endothelial cell proliferation inhibition. HUVEC proliferation, CellTiter-Glo luminescence, 72 h; hits give low values. viability, % at 10 µM (by protocol). actives 1.1% (n = 86,000). AID 648;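 active means viability at or below 30%; inactive means viability above 30%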
Fibroblast inh: blocks proliferation of human lung fibroblasts | LL 47 human lung fibroblast viability, ATP luminescence; hits give low values | viability, % at 10 µM | actives 1.1% (n = 85,000);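 active means viability at or below 50% in the single dose screen; inactive means viability above 50%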;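 further: compound exposure lasted 72 h before the ATP readout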
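Test system: LL 47 human lung fibroblasts; Quantity: 1,150 cells/well; Buffer or medium: IMEM plus 15% FBS; Dosing: tenfold compound dosing solution, DMSO at 0.1%; Timing: overnight cell rest, 72 h compound treatment at 37 °C; Detection: ATP-based CellTiter-Glo luminescent readout; Read-out basis: viability percentage against median untreated-cell control; Controls: cell-only wells, no compound.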
Jurkat tox 60K: cytotoxicity toward Jurkat cells; Jurkat E6.1 viability, ATP luminescence, 48 h; inhibition, % at 4 µM; actives 1.2% (n = 56,000);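 active means inhibition above the mean inhibition of all tested compounds plus 3 SD, cut at about 28% in these data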
tolC growth inh: growth inhibitors of E. coli BW25113 tolC mutant | OD615 | growth inhibition, % at 10 µM (by protocol) | actives 2.2% (n = 65,000) | AID 573;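 active means growth inhibition at or above a cutoff equal to the mean over every tested compound plus 3 SD, cut at about 60% in these data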;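 further: growth measured after 20 h incubation at 37 °C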
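Material: E. coli BW25113 ΔtolC::kan, tolC deletion mutant strain. Measure: percent growth inhibition. Schedule: 37 °C, 20 h exposure. Doses: single-point testing at 10 µM. Signal: A615 absorbance measurement. Buffer or medium: kanamycin-containing LB broth (50 µg/mL).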
A number is an active result; i = inactive; nt = no result shown.

SMILES | Ecoli WT expand | H69AR growth 86K | HUVEC inhibit | Fibroblast inh | Jurkat tox 60K | tolC growth inh
O=C(CC1CCCC1)Nc1ccc2c(c1)CCC2 | i | i | i | i | nt | nt
C=CCNc1nnc(SC2CC(=O)N(c3ccc(OCCC)cc3)C2=O)s1 (stereo not drawn) | i | 1.9 | i | i | nt | nt
COC(=O)C1=C(C)N(C)C(C)=C(C(=O)OC)C1c1ccc(F)c(Br)c1 | i | i | i | i | i | 73.5
COc1ccc(-c2nnc(NC(=O)c3ccc(S(=O)(=O)N4COCC4(C)C)cc3)o2)cc1 | i | nt | nt | nt | 101 | 100
CCOC(=O)N1CCC(Nc2nc3ccccc3nc2NS(=O)(=O)c2ccc(Cl)cc2)CC1 | i | nt | i | i | i | 79.9
Cc1cc(C=O)c2c(c1)C=CC1(Oc3ccccc3C(=O)N1C)O2 (stereo not drawn) | nt | 22 | i | i | nt | nt
CCOC(=O)N1CCN(C(=O)CSc2nc3c(cnn3-c3ccc(Cl)cc3)c(=O)[nH]2)CC1 | i | i | i | i | i | i
CCOC(=O)c1ccccc1NC(=O)/C(C)=C/C(=O)O | i | nt | nt | nt | nt | nt
Cc1ccc(NC(=S)NC(NC(=O)c2ccccc2C)C(Cl)(Cl)Cl)c(C)c1 (stereo not drawn) | i | nt | nt | nt | nt | nt
COC(=O)c1cc(CSc2nnc(NC3CCCCC3)s2)oc1C | i | i | i | i | i | i
CCN1CCN(C(=O)c2ccccc2N(Cc2ccccc2)S(=O)(=O)c2ccc(C)cc2)CC1 | i | i | i | i | nt | nt
COc1ccc(C(=O)N2CCCC(c3nc(-c4cc(OC)c(OC)c(OC)c4)no3)C2)cc1 (stereo not drawn) | i | 35 | i | i | i | i
COc1ccc(-c2nsc3c(N4CCN(S(=O)(=O)c5ccccc5)CC4)ncnc23)cc1 | nt | 6.2 | i | i | i | i
N#CC(C#N)C(c1ccsc1)c1c(-c2ccccc2)[nH][nH]c1=O (stereo not drawn) | i | i | i | i | nt | i
O=C(CC(SCCO)c1ccc2c(c1)OCO2)c1cccs1 (stereo not drawn) | i | 4.3 | i | nt | i | i
Cc1ccccc1-c1noc(-c2ccc(Cl)cc2)n1 | i | i | i | i | nt | nt
CCCN(CCC)S(=O)(=O)c1ccc(C(=O)Nc2nnc(-c3cccc(OC)c3)o2)cc1 | nt | 16 | 1.7 | 12 | i | 100
O=C(CC(=O)NC1CCCCC1)N/N=C/c1ccc(Cl)cc1 | i | nt | nt | nt | nt | nt
Cn1c(Oc2ccccc2NCc2cc(Br)ccc2O)cc(=O)n(C)c1=O | i | i | i | i | i | 65
O=C(CCCCn1c(=O)c2ccccc2n(CC(=O)Nc2ccc(F)cc2)c1=O)NCc1ccco1 | i | i | i | i | i | i
Clc1cc(Cl)cc(Nc2ncn[nH]2)c1 | i | nt | nt | nt | nt | nt
Cc1nn2c(-c3cccc(NC(=O)CSc4nc5ccccc5o4)c3)nnc2c2ccccc12 | i | 9.6 | i | i | i | i
CCOc1cc(-c2noc(-c3ccncc3)n2)cc(Br)c1OC | i | 20.3 | i | i | i | i
COc1ccccc1NC(=O)C1=C(C)Nc2nnnn2C1c1cc(Br)ccc1OC (stereo not drawn) | i | 17 | i | i | i | i
CCOc1ccc(S(=O)(=O)N2CCc3ccccc3C2)cc1 | i | i | i | i | i | i
SMILES | Ecoli WT expand | H69AR growth 86K | HUVEC inhibit | Fibroblast inh | Jurkat tox 60K | tolC growth inh
CCCCc1ccc(C2C(C#N)=C(N)SC(N)=C2C#N)s1 | i | i | i | i | i | 93
O=C(O)CCC(=O)Nc1nnc(C(F)(F)F)s1 | i | i | i | i | i | i
Cc1cc(C)n(CC2CC(=O)N(c3ccc(Cl)c(Cl)c3)C2=O)n1 (stereo not drawn) | i | i | i | i | nt | i
CCCc1[nH]n(-c2nc3ccccc3s2)c(=O)c1C=NCCN1CCOCC1 | i | i | i | i | nt | i
Cn1nc([N+](=O)[O-])nc1Sc1nnc(-c2ccccc2)o1 | i | 2.6 | i | i | nt | nt
N=c1c2c(-c3ccccc3)c(-c3ccccc3)n(Cc3ccco3)c2ncn1Cc1ccco1 | i | 1.4 | 2.7 | nt | 47 | 64
COc1ccc2c(C)nc(Nc3nc(C)cc(=O)[nH]3)nc2c1 | nt | 23 | 2.6 | 8.6 | i | i
O=c1[nH]c2cc3c(cc2cc1C(c1nnnn1Cc1ccccc1)N1CCCCCC1)OCCO3 (stereo not drawn) | i | 2.1 | i | 30 | nt | nt
COc1ccc(N2C(=O)CC(Sc3nnc(-c4ccccc4)o3)C2=O)cc1 (stereo not drawn) | i | 1.4 | i | 2.2 | i | i
CCOC(=O)Nc1ccc2c(c1)N(C(=O)C(C)N1CCCC1)c1ccccc1CC2 (stereo not drawn) | i | i | i | i | nt | nt
CCNc1nc(NC(C)C)nc(N(C#N)C(C)C(=O)N(C)C)n1 (stereo not drawn) | i | nt | i | i | nt | i
CCCc1nc2oc(C(=O)c3ccccc3)c(N)c2c2c1COC(C)(C)C2 | i | 5.7 | i | 40 | nt | nt
O=C(CN(C1CCCCC1)S(=O)(=O)c1ccc(F)cc1)NCc1ccncc1 | i | nt | nt | nt | nt | i
COc1ccc(C(=O)N(Cc2nc(-c3ccc(C)cc3)no2)C(C)C)cc1OC | i | i | i | i | i | i
Cc1nn(-c2ccccc2)c2[nH]c(=O)c(CNCc3ccc4c(c3)OCO4)cc12 | i | i | i | i | i | 93.2
CCOc1ccc(-n2c3nc4ccccc4nc3c3c(=O)n(Cc4ccco4)cnc32)cc1 | nt | i | i | i | nt | i
O=C(Nc1ccc(N2CCN(C(=O)c3ccco3)CC2)c(Cl)c1)c1cc2ccccc2o1 | i | 37 | 7.9 | 43 | i | i
O=C(CSc1nnnn1-c1ccccc1)CC(=O)Nc1ccc(Cl)cc1 | i | 17.3 | i | i | i | i
CCOC(=O)N1CCC(n2c(SCC(=O)NCCC3=CCCCC3)nc3ccccc3c2=O)CC1 | i | 26.3 | i | i | nt | i
CC1(C)CC(NC(=O)c2coc(=O)c(Br)c2)CC(C)(C)N1 | i | 0.7 | i | 34 | i | i
CCOC(=O)c1[nH]c2cc(OC)c(OC)cc2c1NC(=O)CN1CCN(c2ccc(OC)cc2)C(C)C1 (stereo not drawn) | i | i | i | i | nt | nt
N#CCCCN1C(=O)C(O)(CC(=O)c2ccc3c(c2)OCCO3)c2ccccc21 (stereo not drawn) | i | i | i | i | i | i
CCOc1ccc(NC(=O)c2ccccc2NC(=O)CN(C)CC(=O)Nc2ccc(C)cc2)cc1 | i | 37 | i | i | nt | nt
Cc1cc2c(cc(C(=O)OCC(=O)NCc3ccco3)n2C)s1 | i | 27 | i | i | nt | nt
COC(=O)c1ccc(/C=N\NC(=O)c2ccc(C)cc2Cl)cc1 | i | nt | nt | nt | nt | nt
SMILES | Ecoli WT expand | H69AR growth 86K | HUVEC inhibit | Fibroblast inh | Jurkat tox 60K | tolC growth inh
COc1ccc(C(=O)Nc2nc(-c3cccs3)cs2)cc1 | i | i | i | i | i | 98.2
CCCc1nc(SCc2cccnc2)c2c(=O)n(C)c(=O)n(C)c2n1 | i | nt | nt | nt | i | i
C=C(C)CN1C(=O)C(O)(CC(=O)c2ccc3c(c2)OCCO3)c2ccccc21 (stereo not drawn) | i | 39 | i | i | i | i
CCC(NC(=O)Nc1nnc(C(F)(F)F)s1)(C(F)(F)F)C(F)(F)F | 58 | 6.0 | 23 | 29 | nt | i
COc1cccc(NC(=O)c2cn(C)c(=O)c3cc(OC)c(OC)cc23)c1 | i | i | i | i | i | i
CCC1CCCCN1c1nc(-c2cccc(OC)c2O)nc2ccccc12 (stereo not drawn) | i | i | i | i | nt | i
Cc1cc(NC(=O)c2ccc3c(c2)C(=O)N(C2CCCCC2)C3=O)no1 | i | 27 | i | i | nt | i

Source: PubChem (several laboratories)
